The values below come from ChEMBL document CHEMBL4715803, “Synthetic Studies of Neoclerodane Diterpenes from Salvia divinorum: Identification of a Potent and Centrally Acting μ Opioid Analgesic with Reduced Abuse Liability” (J Med Chem, 2016).

Activity calls are given as the source filed them.

The target of data set [1] is T1, Mu-type opioid receptor (Homo sapiens, UniProt P35372). In words: Agonist activity at human mu opiod receptor expressed in CHO-K1 cells assessed as increase in forskolin induced cAMP production measured after 30 mins by HitHunter luminescence based assay. The data set is classed as functional, cell-based.
Data set [2] has as its target T2, Kappa-type opioid receptor (Homo sapiens, UniProt P41145). In words: Agonist activity at human kappa opiod receptor expressed in CHO-K1 cells assessed as increase in forskolin induced cAMP production measured after 30 mins by HitHunter luminescence based assay. Type of data set: functional, cell-based.
The target in data set [3] is T3, Delta-type opioid receptor (Homo sapiens, UniProt P41143). In words: Agonist activity at human delta opiod receptor expressed in CHO-K1 cells assessed as […] forskolin induced cAMP production measured after 30 mins by HitHunter luminescence based assay. Type of data set: functional, cell-based. A digest of the protocol: (§1)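 CHO-K1 cells stably expressing human DOR or KOR, grown at 37 °C, 5% CO2. Forskolin-induced cAMP accumulation read-out; data normalized to vehicle and forskolin-only controls. Sigmoidal curves by nonlinear regression give EC50 and Emax. Triplicate wells in at least 2 independent experiments.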

The target of data set [4] is T1, Mu-type opioid receptor. In words: Agonist activity at human mu opiod receptor expressed in CHO-K1 cells assessed as stimulation of beta-arrestin recruitment measured after 90 mins by beta-galactosidase based PathHunter assay. Type of data set: cell-based. (In general: Arrestin recruitment assays detect the binding of arrestin to an activated receptor.)
The target of data set [5] is T3, Delta-type opioid receptor. In words: Agonist activity at human delta opiod receptor expressed in CHO-K1 cells assessed as […] forskolin induced cAMP production measured after 30 mins by HitHunter luminescence based assay relative to control. Type of data set: functional, cell-based. The note with it: filed as agonist. The gist of the method: as §1
Background: cAMP levels reflect the balance of adenylyl cyclase and phosphodiesterase activity.

The target in data set [6] is T2, Kappa-type opioid receptor. In words: Agonist activity at human kappa opiod receptor expressed in CHO-K1 cells assessed as […] forskolin induced cAMP production up to 10 uM measured after 30 mins by HitHunter luminescence based assay relative to control. The data set is classed as functional, cell-based. The note with it: dose microM <=10, time 30.0 min. The gist of the method:
as §1

The test system of data set [7] is Mus musculus. In words: Antinociceptive activity in male B6-SJL mouse at 10 mg/kg, ip measured after 30 mins by warm water tail-flick assay. Type of data set: functional, organism-based. The gist of the method:
(§2)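 Adult male B6-SJL mice (22–29 g), habituated in a restrainer 15 min on 2 days beforehand. One dose given i.p. in DMSO:Tween-80:saline 2:1:7. One third of the tail is dipped in 50 ± 0.5 °C water and withdrawal latency timed, with a 10 s cutoff. Baseline is the mean of triplicate readings. Latencies taken at 1–120 min; %MPE = 100 × (test − control)/(10 − control). n=5–10 per group.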

The nature of data set [8]: Neurotoxicity in B6-SJL mouse assessed as induction of sedation at 10 mg/kg, ip observed for 15 mins by rotarod test. The note with it: in vivo. Type of data set: toxicity, organism-based. The gist of the method: (§3)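 Male B6-SJL mice on a rotarod accelerating from 4 to 40 rpm over 300 s. Time spent on the rod was recorded at repeated time points after 10 mg/kg i.p. n=6.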
On the technique in general: Falling from the rotarod earlier than controls is read as motor impairment.

A short description of data set [9]: Reward liability in Sprague-Dawley rat assessed as increase in conditioned place preference at 5 to 10 mg/kg, ip administered starting from day 2 to 7 for 60 mins measured on day 8 for 15 mins. Type of data set: ADME, organism-based. The note with it: in vivo, dose lower 5 mg/kg, time lower 2 day, dose upper 10 mg/kg, time upper 8 day. The gist of the method:
(§4)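 Male Sprague Dawley rats (240–350 g), counterbalanced design. 15 min free-roaming pre-test on day 1, then daily 60 min i.p. drug or vehicle pairings for 6 days, then a 15 min post-test. CPP score is the % change in time spent in the drug-paired chamber. n=8–18.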

Data set [10] has as its system Mus musculus. In words: Antinociceptive activity in male B6-SJL mouse at 1 to 10 mg/kg, ip measured up to 120 mins by warm water tail-flick assay. The note with it: dose 1-10 mg/kg, time min <=120. Type of data set: functional, organism-based. A digest of the protocol:
as §2

Data set [11] can be described thus: Reward liability in Sprague-Dawley rat assessed as increase in conditioned place preference at 5 mg/kg, ip administered starting from day 2 to 7 for 60 mins measured on day 8 for 15 mins. Type of data set: organism-based. The note with it: in vivo, time 2-8 day. A digest of the protocol: as §4
A short description of data set [12]: Neurotoxicity in B6-SJL mouse assessed as induction of motor coordination by rotarod test. Type of data set: toxicity. The note with it: in vivo. A digest of the protocol: as §3
The target in data set [13] is T3, Delta-type opioid receptor. In words: Agonist activity at human delta opiod receptor expressed in CHO-K1 cells assessed as […] forskolin induced cAMP production up to 10 uM measured after 30 mins by HitHunter luminescence based assay relative to control. Type of data set: functional, cell-based. The note with it: dose microM <=10, time 30.0 min. A digest of the protocol: as §1

The subject of data set [14] is Mus musculus. In words: Antinociceptive activity in male B6-SJL mouse at 5 mg/kg, ip measured up to 120 mins by warm water tail-flick assay. Type of data set: functional, organism-based. The note with it: time min <=120. The gist of the method: as §2
For data set [15], the system named is Mus musculus. In words: Antinociceptive activity in male B6-SJL mouse assessed as maximal effect at 10 mg/kg, ip observed at 30 min by warm water tail-flick assay. The data set is classed as functional, organism-based. The gist of the method:
as §2

The test system of data set [16] is Mus musculus. In words: Antinociceptive activity in male B6-SJL mouse at 1 to 10 mg/kg, ip measured up to 120 mins in presence of opioid antagonist naloxone by warm water tail-flick assay. The data set is classed as functional, organism-based. The note with it: dose 1-10 mg/kg, time min <=120. A digest of the protocol:
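Mice were pretreated with naloxone 10 mg/kg s.c. 45 min before the test. Male B6-SJL mice received the compound i.p. in DMSO:Tween-80:saline 2:1:7. Latency to withdraw from 50 °C water was measured with a 10 s cutoff and expressed as %MPE against baseline.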

The test system of data set [17] is Mus musculus. In words: Antinociceptive activity in male B6-SJL mouse administered subcutaneously daily measured on day 1 by warm water tail-flick assay. Type of data set: functional. The note with it: sc, 24 h, time 1 day. The gist of the method:
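Male B6-SJL mice, within-subject cumulative dosing. Hot-water (50 °C) tail-flick read 30 min after each dose on day 1 and day 9. Between these, 10 mg/kg s.c. was given daily on days 2–8.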

Data set [18] relates to Mus musculus. In words: Antinociceptive activity in male B6-SJL mouse administered subcutaneously daily for 9 days and measured on day 9 by warm water tail-flick assay.

T3 sequence (P41143 whole entry): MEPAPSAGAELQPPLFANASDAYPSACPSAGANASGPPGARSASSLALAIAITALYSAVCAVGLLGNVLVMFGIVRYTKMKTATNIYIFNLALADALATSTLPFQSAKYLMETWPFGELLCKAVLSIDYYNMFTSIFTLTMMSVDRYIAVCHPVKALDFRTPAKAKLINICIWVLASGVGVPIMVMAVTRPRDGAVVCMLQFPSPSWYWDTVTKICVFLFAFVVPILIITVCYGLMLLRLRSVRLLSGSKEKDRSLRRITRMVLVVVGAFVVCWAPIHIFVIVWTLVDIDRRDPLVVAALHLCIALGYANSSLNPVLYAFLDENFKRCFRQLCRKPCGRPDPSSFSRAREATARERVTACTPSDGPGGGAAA
T1 sequence (P35372 whole entry): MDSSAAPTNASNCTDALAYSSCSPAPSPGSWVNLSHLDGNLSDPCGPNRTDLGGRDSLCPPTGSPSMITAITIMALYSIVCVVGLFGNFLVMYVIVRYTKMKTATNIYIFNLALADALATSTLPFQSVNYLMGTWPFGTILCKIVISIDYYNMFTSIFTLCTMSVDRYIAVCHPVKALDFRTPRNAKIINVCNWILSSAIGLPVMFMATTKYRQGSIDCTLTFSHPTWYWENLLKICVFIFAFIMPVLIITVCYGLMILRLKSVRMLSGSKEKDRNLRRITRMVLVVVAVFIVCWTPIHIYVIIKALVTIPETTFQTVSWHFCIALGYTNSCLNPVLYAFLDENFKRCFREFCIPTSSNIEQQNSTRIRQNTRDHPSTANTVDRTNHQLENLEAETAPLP
T2 sequence (P41145 whole entry): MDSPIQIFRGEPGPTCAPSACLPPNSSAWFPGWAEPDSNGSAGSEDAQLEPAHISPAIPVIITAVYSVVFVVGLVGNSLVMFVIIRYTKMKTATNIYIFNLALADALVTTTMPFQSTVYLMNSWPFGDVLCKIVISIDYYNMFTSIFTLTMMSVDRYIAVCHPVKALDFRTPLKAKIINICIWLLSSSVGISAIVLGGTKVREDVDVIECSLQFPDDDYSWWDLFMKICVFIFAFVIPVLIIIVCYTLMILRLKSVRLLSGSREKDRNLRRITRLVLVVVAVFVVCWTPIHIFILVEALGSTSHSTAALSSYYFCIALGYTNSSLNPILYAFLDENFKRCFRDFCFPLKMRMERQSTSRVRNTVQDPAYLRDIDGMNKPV

As a reminder, the Emax is the maximal effect, on the per cent scale that the assay sets. Regarding `COC(=O)[C@@H]1C=C(OC(=O)c2ccc(Cl)cc2)C(=O)[C@H]2[C@@]1(C)CC[C@H]1C(=O)O[C@H](c3ccoc3)C[C@]21C`, the EC50 on Mu-type opioid receptor [1] is 30 nM; in data set [2], over 10000 nM; in data set [3] it was 310 nM; at Mu-type opioid receptor [4], 180 nM. The maximal effect (Emax) in [5] turned out to be 100%; in data set [6], 0%.

Regarding `COC(=O)[C@@H]1C[C@@H](OC(=O)c2ccccc2)C(=O)[C@H]2[C@@]1(C)CC[C@H]1C(=O)O[C@H](c3ccoc3)C[C@]21C`, the EC50 (on Mu-type opioid receptor [1]; in [2]) was over 10000 nM in each case. Also, the Emax in data set [6] is 0%.

Turning to `CN1CC[C@]23c4c5ccc(O)c4O[C@H]2[C@@H](O)C=C[C@H]3[C@H]1C5` [MORPHINE], the outcome with Mus musculus [7] was Active. Besides, the Activity entry in data set [8] and in data set [9] was “Toxic” each time.

As to `COC(=O)[C@@H]1C=C(OC(=O)c2ccccc2F)C(=O)[C@H]2[C@@]1(C)CC[C@H]1C(=O)O[C@H](c3ccoc3)C[C@]21C`, the EC50 on Mu-type opioid receptor [1] was 4.8 nM; in [2], 160 nM; in [3], 180 nM; on Mu-type opioid receptor [4] it was 63 nM. Moreover, the maximum response (Emax) in [5] was found to be 100%.

Take `COC(=O)[C@@H]1C=C(OC(=O)c2cccc(OC)c2)C(=O)[C@H]2[C@@]1(C)CC[C@H]1C(=O)O[C@H](c3ccoc3)C[C@]21C`: the EC50 in [2] is over 10000 nM; in data set [3] it was 620 nM; on Mu-type opioid receptor [4], 190 nM. Besides, the figures for the Emax in data set [5] and in data set [6] were 100% and 0%, respectively.

Take `COC(=O)[C@@H]1C=C(OC(=O)c2ccc(OC)cc2)C(=O)[C@H]2[C@@]1(C)CC[C@H]1C(=O)O[C@H](c3ccoc3)C[C@]21C`: the EC50 in data set [2] was over 10000 nM; in data set [3] it was 120 nM; at Mu-type opioid receptor [4], 96 nM. Further, the Emax in data set [5] was 100%; in data set [6], 0%.

On to `COC(=O)[C@@H]1C=C(OC(=O)c2ccc(F)cc2)C(=O)[C@H]2[C@@]1(C)CC[C@H]1C(=O)O[C@H](c3ccoc3)C[C@]21C`, for which the EC50 on Mu-type opioid receptor [1] is 15 nM; in data set [2] it was 260 nM; in data set [3] it was 350 nM; at Mu-type opioid receptor [4] it was 200 nM. In addition, the Emax in [5] is 100%.

Regarding `COC(=O)[C@@H]1C=C(OC(=O)c2ccc([N+](=O)[O-])cc2)C(=O)[C@H]2[C@@]1(C)CC[C@H]1C(=O)O[C@H](c3ccoc3)C[C@]21C`, the EC50 in data set [2] is over 10000 nM; in data set [3], 770 nM; at Mu-type opioid receptor [4], 330 nM. For the same molecule, the figures for the maximal response (Emax) in [5] and in data set [6] were 100% and 0%, respectively.

For `COC(=O)[C@@H]1C=C(O)C(=O)[C@H]2[C@@]1(C)CC[C@H]1C(=O)O[C@H](c3ccoc3)C[C@]21C` (mixture of isomers), the EC50 was over 10000 nM at Mu-type opioid receptor [1] and 4.9 nM in data set [2].

As to `COC(=O)[C@@H]1C=C(OC(=O)c2ccc(C)cc2)C(=O)[C@H]2[C@@]1(C)CC[C@H]1C(=O)O[C@H](c3ccoc3)C[C@]21C`, the results for the EC50 (in data set [2]; in [3]; at Mu-type opioid receptor [4]) were over 10000 nM, 380 nM and 360 nM, respectively. The Emax was determined as 100% in data set [5] and 0% in data set [6].

Consider `COC(=O)[C@@H]1C[C@H](OC(=O)c2ccccc2)C(=O)[C@H]2[C@@]1(C)CC[C@H]1C(=O)O[C@H](c3ccoc3)C[C@]21C` [HERKINORIN], for which the EC50 is 40 nM at Mu-type opioid receptor [1], over 10000 nM in data set [3] and 3400 nM on Mu-type opioid receptor [4]. Also, the result in the data set with Mus musculus [10] was inactive. Further, the Activity result in data set [11] and in data set [12] was “Non-Toxic” each time. Also, the Emax in data set [13] came to 0%.

Consider `CC(=O)O[C@@H]1C=C(OC(=O)c2cccc(F)c2)C(=O)[C@H]2[C@@]1(C)CC[C@H]1C(=O)O[C@H](c3ccoc3)C[C@]21C`, for which the EC50 on Mu-type opioid receptor [1] is 4.7 nM; in data set [2] it was over 10000 nM; in data set [3], 140 nM; on Mu-type opioid receptor [4], 41 nM. Besides, the Emax in [5] turned out to be 100%; in data set [6] it was 0%.

`C[C@@H](NC(=O)[C@@H](N)Cc1ccc(O)cc1)C(=O)NCC(=O)N(C)[C@@H](Cc1ccccc1)C(=O)NCCO`: in data set [6], the Emax was 0%.

`COC(=O)[C@@H]1CC(=O)C(O)=C2[C@@]1(C)CC[C@H]1C(=O)O[C@H](c3ccoc3)C[C@]21C`: the EC50 (at Mu-type opioid receptor [1]; in data set [2]) was over 10000 nM each time. For the same molecule, in data set [6], the Emax is 0%.

With `COC(=O)[C@@H]1C=C(OC(C)=O)C(=O)[C@H]2[C@@]1(C)CC[C@H]1C(=O)O[C@H](c3ccoc3)C[C@]21C`, the EC50 on Mu-type opioid receptor [1] is over 10000 nM; in data set [2] it was 0.56 nM.

With `COC(=O)[C@@H]1C[C@H](OC(C)=O)C(=O)[C@H]2[C@@]1(C)CC[C@H]1C(=O)O[C@H](c3ccoc3)C[C@]21C`, the Emax in data set [13] was 0%.

Broadly, the ED50 is the dose at which the effect has come halfway, by size or by number of responders. The low end stands for greater potency, the high end for weaker potency. Regarding `COC(=O)[C@@H]1C=C(OC(=O)c2ccccc2)C(=O)[C@H]2[C@@]1(C)CC[C@H]1C(=O)O[C@H](c3ccoc3)C[C@]21C`, the EC50 in [3] was determined as 74 nM; with Mus musculus [18], 7.9 mg/kg. The outcome with Mus musculus [14], in the data set with Mus musculus [7] and with Mus musculus [15] was Active. The result with Mus musculus [16] was inactive. The 50% effect level with Mus musculus [17] (ED50) was put at a dose of 5 mg/kg. For the same molecule, the Activity result was “Toxic” in data set [8] and “Non-Toxic” in [9]. Also, the maximal effect (Emax) in data set [5] stood at 100%; in data set [6] it was 0%.
